This sample holds only a part of the variants without activity.
B1: tRNA (parent)
chain: GUUCCGUUGGCGUAAUGGUAACGCGUCUCCCUCCUAAGGAGAAGACUGCGGGUUCGAGUCCCGUACGGAACG

Variants of: B1
Assay: yeast fitness relative to wild type (ratio to wild type); higher = fitter; tRNA-Arg(CCU), competitive growth, 37 C, YPD
How it was run: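 Variants of the tRNA-Arg(CCU) gene, chemically synthesised with a 3% per-site mutation rate at 69 sites, were placed at the native genomic locus in Saccharomyces cerevisiae. The pooled strains were competed in YPD at 37°C for 24 hours in six parallel replicates. Gene amplicons from the start population and from each end population were read by 100-nucleotide paired-end sequencing. Darwinian fitness relative to wild type came from changes in genotype frequencies; genotypes needed ≥ 100 starting reads, and estimates < 0.5 were set to 0.5.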

Variant	yeast fitness
U32A G48A	0.673
U32A C34G G68A A69U A70U	≤ 0.5
U32A G58C G63C	≤ 0.5
C31G U32C A37U A69C	≤ 0.5
C31U A36U A45C C62U	≤ 0.5
C31U A45U C46G	0.94
U32A U59G	0.831
C31U U32A C61U	0.627
C31U C46A G58C	0.645
C31U C34G A42C U47G A65C C66U	≤ 0.5
U32A G56C	0.594
C31U C34A A45U C61U	≤ 0.5
C31U C49G A69C	0.636
C31U A40G C46G A65G	≤ 0.5
C31G G56C C61A	≤ 0.5
C31U A37G A45C A70C	≤ 0.5
C31U C55G	0.629
C31U C55U	0.72
U32A C60A	≤ 0.5
C31U G44C A69U	0.634
C31U G44C A69C	0.585
C31U G41A	0.959
C31U C61A A69U	0.633
C31U C61A A69C	0.597

Variant	yeast fitness
C31U A40G C61G	≤ 0.5
C31G G44C C46U	1
U32C A43C C55A A57C	≤ 0.5
U32A G50A A69U	0.527
C31U C33A	0.585
C31G U64C	0.777
C31G U64G	0.714
C31U A65U G68U	0.699
C31U U35C U47A	≤ 0.5
C31U U32C G41C G68U	≤ 0.5
C31U C49U C60A G63C	≤ 0.5
U32C A43G A70G	0.708
C31U A37G A45C C62G	0.593
U32C A42U U64A A65G	≤ 0.5
C31G G51A U59A	≤ 0.5
C31G G67A	0.859
C31G G67C	0.888
C31U C33G C49A G51A	0.563
U32A C49A U53C C66G	≤ 0.5
C31G G56A U59C A65C A70G	≤ 0.5
U32A C61U	0.855
U32A C61G	0.526
C31U A40C C46G	0.744
C31U G58A C66U	0.73

Variant	yeast fitness
U32C A43U	0.921
U32C A43G	0.998
C31U C33A A69U	≤ 0.5
C31U G68U A69U	0.615
C31U A45G	0.932
C31U G68U	0.846
C31U G52C A57C	≤ 0.5
U32C A43G G52A C61G	0.532
U32C A40U C60U G67C A70G	≤ 0.5
U32A G41A C61A	≤ 0.5
U32A U59C A69C	≤ 0.5
U32C A43U A70U	0.735
C31U A40U A70U	0.7
C31U G58A	0.965
C31U C49G C61A	≤ 0.5
U32A G56C A69U	0.53
C31U A57G	1.06
C31U A57U	0.619
C31G G48A U59C	0.793
C31G U47G C49G C60U C62G	≤ 0.5
U32C A37U G48A	0.537
U32C A40G G48C A69U A70U	≤ 0.5
C31U G48A G56U A65G	≤ 0.5
U32A A43G	0.666

Variant	yeast fitness
U32A A43U	0.879
C31U A43G U53C	0.513
C31U A40U C66A	≤ 0.5
U32A U35A A42U	≤ 0.5
U32C A37C C49G A57G	≤ 0.5
C31U A36G A57U	≤ 0.5
U32A A42U U54C	≤ 0.5
U32A U53C A69C	≤ 0.5
U32A C33U A40C	0.661
U32A C33G C66U A69U	≤ 0.5
C31U C46G A69U	0.731
C31U C62A	0.776
C31U C62G	0.949
C31U C62U	0.907
C31G G58C G67C	0.533
C31U U64G	0.775
C31U U64C	0.817
C31U A36G A45U	0.593
C31U C46G C55U	0.542
U32C A37U G48A G63C	≤ 0.5
C31G G56C	0.632
U32A G38A A57U	0.557
C31U C33G A65C G68A A69U	≤ 0.5
C31G G44C U53C A65U	≤ 0.5

Variant	yeast fitness
C31U A37U C60G	≤ 0.5
C31U A40G G63A A70U	≤ 0.5
U32C A37U G44A A70G	≤ 0.5
U32A A65G	0.719
U32A A70G	0.841
C31U C61U C66A	≤ 0.5
U32A A36G G39C G50A U64C	≤ 0.5
C31U G58A A65G	0.73
U32C A40G	0.66
C31U C33A C62U	≤ 0.5
C31G U32A C49U C62A	≤ 0.5
C31U A40G U54C A70U	0.527
C31U C49U	1.04
U32C A37G	0.819
C31U C66U A69U	0.807
U32A U47C	0.826
U32C A42C G44C A69C	≤ 0.5
C31U G38C G51A G56A	0.543
C31U U47A C61U A70C	≤ 0.5
C31U	0.986
C31U U47G G67C	≤ 0.5
U32A U64A A65U	0.961
C31U G38A A40C G68C A70U	≤ 0.5
U32A U35G A36U G38A U47C	≤ 0.5

Variant	yeast fitness
C31U C34A A36G G38C G51A	≤ 0.5
U32A A36G	0.814
U32A A36G G39C C62U	≤ 0.5
C31U C33U A37G U59A U64G	0.525
C31U A37C A43U G50C A69U	≤ 0.5
U32C A40C G51A C61U A69C	≤ 0.5
C31G G51C	0.756
C31U U32A U35C A65G	≤ 0.5
C31U C60G G67A	≤ 0.5
C31U C34A A40G	≤ 0.5
C31U U53C C62G	0.625
U32A A45C G48A	0.509
C31G G51C C66U	0.566
C31U G41C A43C G48A C60G	≤ 0.5
C31U A65U	0.955
C31U C55G U59A	≤ 0.5
U32A A36C C60G	≤ 0.5
C31U G63A	1.14
U32C A45G	0.91
U32C A45U	0.942
U32C A45C	0.864
U32A C62U	0.645
U32A C62A	0.549
C31U A69U	0.999

Variant	yeast fitness
C31U A69G	0.924
C31U G48C A69C	0.67
C31U C34A A40G U59A	0.566
C31G U53A	0.694
U32A U35A	0.619
U32A C55A	0.572
C31U A36U A45C C46G G48C	0.53
C31G U32C G39C	0.507
C31U C34A A36G G38C A69U	≤ 0.5
C31U C34A C61G	≤ 0.5
U32C A42U G58C	0.623
C31U C61U	0.93
C31U C61G	0.707
C31U C61A	0.726
C31G U32G C55A C62G A65U	0.688
C31U A43U G48A U53A	0.587
C31G U47A	0.847
C31U A40U	0.975
C31U A40G	0.786
C31U A40C	0.937
U32A C49U	0.78
U32A C49A	0.582
C31G U32G C33U A70G	≤ 0.5

Reference: the RNAGym collection of RNA variant scans (doi:10.1126/science.aae0568)
